Test results: ChEMBL document CHEMBL4715734, “Discovery of the Potent and Selective M1 PAM-Agonist N-[(3R,4S)-3-Hydroxytetrahydro-2H-pyran-4-yl]-5-methyl-4-[4-(1,3-thiazol-4-yl)benzyl]pyridine-2-carboxamide (PF-06767832): Evaluation of Efficacy and Cholinergic Side Effects” (J Med Chem, 2016); call rule not given here

How the values were obtained:
[1] = Unbound brain concentration in CD-1 mouse at 10 mg/kg, sc measured after 2 hrs by LC-MS/MS analysis; format: ADME, organism-based; details: in vivo
[2] = Toxicity in po dosed dog assessed as NOAEL using spray-dried dispersion formulation; format: organism-based, Canis lupus familiaris; details: in vivo
[3] = molecular target: T1, Muscarinic acetylcholine receptor M1 (Homo sapiens) (UniProt P11229); assay: Binding affinity to human muscarinic M1 receptor stably expressed in CHO cells assessed as increase in intracellular calcium level by measuring binding constant measured after 10 mins by Fluo-8AM dye based FLIPR TETRA method; format: cell-based; details: filed as positive allosteric modulator
T1 sequence (whole entry): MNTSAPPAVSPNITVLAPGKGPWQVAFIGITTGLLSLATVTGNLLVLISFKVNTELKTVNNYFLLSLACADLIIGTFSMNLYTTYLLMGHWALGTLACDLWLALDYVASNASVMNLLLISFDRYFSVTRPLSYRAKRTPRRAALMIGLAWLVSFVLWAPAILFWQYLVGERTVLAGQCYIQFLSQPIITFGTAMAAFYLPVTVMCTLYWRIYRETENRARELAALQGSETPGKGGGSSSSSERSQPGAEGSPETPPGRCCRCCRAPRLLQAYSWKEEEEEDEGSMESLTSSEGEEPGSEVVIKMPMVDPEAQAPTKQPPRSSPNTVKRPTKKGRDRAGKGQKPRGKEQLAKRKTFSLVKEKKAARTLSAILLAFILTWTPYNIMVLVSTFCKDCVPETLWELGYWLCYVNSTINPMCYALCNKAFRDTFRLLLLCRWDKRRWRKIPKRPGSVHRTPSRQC

[4] = molecular target: T2, Muscarinic acetylcholine receptor M4 (Homo sapiens, UniProt P08173); assay: Positive allosteric modulation of human recombinant muscarinic M4 receptor stably expressed in HEK cells assessed as increase in ACh-induced cAMP accumulation up to 10 uM measured after 10 mins by GloSensor cAMP Assay; format: cell-based
T2 sequence (P08173 whole entry): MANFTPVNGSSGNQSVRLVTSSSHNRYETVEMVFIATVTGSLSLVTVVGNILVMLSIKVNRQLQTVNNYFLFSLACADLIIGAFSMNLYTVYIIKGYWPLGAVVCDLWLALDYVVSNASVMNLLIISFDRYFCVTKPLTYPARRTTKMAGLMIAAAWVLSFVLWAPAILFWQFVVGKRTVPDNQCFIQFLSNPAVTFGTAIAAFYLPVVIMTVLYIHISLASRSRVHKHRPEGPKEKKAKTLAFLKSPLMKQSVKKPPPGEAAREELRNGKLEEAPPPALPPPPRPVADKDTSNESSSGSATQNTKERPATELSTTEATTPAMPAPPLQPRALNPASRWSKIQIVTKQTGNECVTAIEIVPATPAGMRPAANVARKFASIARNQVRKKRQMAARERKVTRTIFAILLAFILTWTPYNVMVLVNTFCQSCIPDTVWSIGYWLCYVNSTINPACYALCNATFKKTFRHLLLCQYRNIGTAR

[5] = fAUC (0 to 24 hrs) in rat at 15 mg/kg, po administered for 14 days; format: ADME, organism-based; details: in vivo, 336 h, time 14 day
How it was run: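 2-week repeat oral dosing in rats, 0.5% methylcellulose formulation; N=4/sex/dose; doses 3, 10, 30 (males)/15 (females) mg/kg; unbound exposures reported per dose and sex.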

[6] = Toxicity in male rat assessed as increase in body weight at 30 mg/kg, po administered for 14 days; details: in vivo, 336 h
[7] = Positive allosteric modulation of muscarinic M2/M3 receptor in Hartley guinea pig ileum assessed as increase in donepezil-induced stimulation of contraction; format: tissue-based; details: Cavia porcellus
How it was run: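 PAM mode used guinea pig ileum in a tissue bath. Contraction concentration–response curves were run in the presence of an EC20 of donepezil, with or without atropine.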

[8] = Toxicity in male rat assessed as increase in body weight at 10 mg/kg, po administered for 14 days; format: organism-based; details: in vivo, 336 h, time 14 day
How it was run: (§1)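 Two-week repeat-dose toxicity study in rats. Oral dosing in 0.5% methylcellulose at 3, 10, 30 (males)/15 (females) mg/kg, N=4/sex/dose. Food intake, body weight gain and histopathology were assessed.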

[9] = molecular target: Muscarinic acetylcholine receptor M3 (Homo sapiens, UniProt P20309); assay: Agonist activity at human recombinant muscarinic M3 receptor stably expressed in CHO cells assessed as increase in intracellular calcium level up to 10 uM incubated for 10 mins by Fluo-8AM dye based FLIPR TETRA method; format: cell-based
[10] = Toxicity in male Beagle dog assessed as increase in maximum systolic left ventricular pressure at 3 mg/kg, po observed up to 9 hrs post last dose by telemetry; format: organism-based, Canis lupus familiaris; details: in vivo
How it was run: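 Crossover telemetry study in dogs at three oral doses (0.3, 1 and 3 mg/kg), N=4. Endpoints were blood pressure, maximum systolic left ventricular pressure, LV +dP/dt max, activity, heart rate, and RR, QT and QTc intervals, followed up to 9 h post dose.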

[11] = Partial agonist activity at muscarinic M2/M3 receptor in Hartley guinea pig ileum assessed as stimulation of contraction; format: tissue-based; details: Cavia porcellus
How it was run: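 Agonist mode used a guinea pig ileum tissue bath with the compound applied alone. Concentration–response curves were run with or without the non-selective muscarinic antagonist atropine. Contraction was expressed relative to the maximal carbachol response.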

[12] = Toxicity in dog assessed as induction of loose stool at 0.3 mg/kg, po using spray-dried dispersion formulation; format: organism-based, Canis lupus familiaris; details: in vivo
[13] = Ratio of AUC in C57BL/6 mouse brain to plasma at 1 mg/kg, sc; format: ADME, organism-based; details: brain and plasma, read-out: Ratio AUC
MDR1 (P-gp) = assay: Efflux ratio of permeability across basolateral to apical side over apical to basolateral side in dog MDCK-MDR1 cells; format: ADME, cell-based, Canis lupus familiaris
[14] = Toxicity in rat assessed as histopathological changes at 3 to 30 mg/kg, po administered for 14 days; format: organism-based; details: in vivo, 336 h, dose 3-30 mg/kg, time 14 day; how it was run: as §1
[15] = Fraction unbound in rat brain; format: ADME, cell-free

Chain of Muscarinic acetylcholine receptor M3 (P20309 whole entry): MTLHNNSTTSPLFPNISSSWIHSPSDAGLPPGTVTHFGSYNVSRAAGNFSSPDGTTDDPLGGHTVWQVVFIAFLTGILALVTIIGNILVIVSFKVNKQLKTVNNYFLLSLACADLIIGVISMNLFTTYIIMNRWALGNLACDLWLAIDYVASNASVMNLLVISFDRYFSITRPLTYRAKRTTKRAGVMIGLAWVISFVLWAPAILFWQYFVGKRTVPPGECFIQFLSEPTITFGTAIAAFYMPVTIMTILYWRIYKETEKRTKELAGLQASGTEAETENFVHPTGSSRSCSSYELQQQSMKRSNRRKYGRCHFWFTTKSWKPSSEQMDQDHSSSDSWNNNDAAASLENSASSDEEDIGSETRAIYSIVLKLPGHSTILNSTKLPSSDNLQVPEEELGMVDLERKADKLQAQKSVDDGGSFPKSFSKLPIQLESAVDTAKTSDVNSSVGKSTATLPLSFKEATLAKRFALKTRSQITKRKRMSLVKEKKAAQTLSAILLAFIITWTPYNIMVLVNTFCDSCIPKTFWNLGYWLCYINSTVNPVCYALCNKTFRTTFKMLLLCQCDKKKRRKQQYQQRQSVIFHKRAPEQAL

Drug uptake(free) [1]: 195 nM | Kb [3]: 5000 nM | Activity [4]: Not Active | fAUC [5]: 9.768 µM·h | EC50 [7]: 82 nM | Activity [9]: Not Active | EC50 [11]: 351 nM | Kp [13]: 0.2 | efflux ratio (MDR1 (P-gp)): 1.3 | Fu [15]: 4%
SMILES: Cc1cnc(C(=O)N[C@H]2CCOC[C@@H]2O)cc1Cc1ccc(-c2cscn2)cc1
NOAEL [2]: 5 mg/kg | Activity [6]: Non-Toxic | Activity [8]: Non-Toxic | Activity [10]: Toxic | Activity [12]: Toxic | Activity [14]: Non-Toxic
